PABP FP inh: PABP-poly(A) binding inhibition | P11940 | PABP-poly(A) RNA binding, fluorescence polarization | inhibition, % at 35 µM | 290,000 tested, 1% active;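 also: calls also rest on retests at 20 µM and on dose response follow-up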
eIF4H FP inh: inhibitors of RNA binding by human eIF4H. AID 2012. inhibition, % at 35 µM. eIF4H fluorescence polarization binding assay. 290,000 tested, 0.94% active;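 also: calls also rest on retests at 20 µM and on dose response follow-up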
MLLE-PAM2 inh: inhibitors of microRNA-mediated deadenylation, human PABP1 MLLE binding; P11940; GST-MLLE / FITC-PAM2 fluorescence polarization; inhibition, % at 20 µM; 360,000 tested, 0.36% active; AID 588489; in the data active = inhibition above about 35%, passing the limit was not always enough;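 also: plate controls were DMSO wells with GST-MLLE for no effect and wells lacking GST-MLLE protein for full effect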
core dimer inh: HCV core protein dimerization inhibition; TR-FRET GST/Flag-core106 dimerization, 1536-well; inhibition, % at 5 µM; AID 1899; 300,000 tested, 0.33% active;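 active = inhibition above the mean of all tested compounds plus 3 SD, set per screening campaign, cut at about 45% in these data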
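test system = GST/Flag-tagged HCV core106 proteins | probe or stimulus = Eu donor and XL665 acceptor anti-tag antibodies | times = compound-protein-antibody incubation 4 h at 22.5 °C | signal = TR-FRET, excitation 340 nm, emission 617 and 671 nm | measure = percent inhibition of core106 dimerization signal | controls = wells lacking GST-core106 and wells with excess unlabelled core106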
NS3 helicase inh: blocks Hepatitis C virus NS3 helicase unwinding; NS3 helicase DNA unwinding, Cy5 molecular beacon fluorescence; inhibition, % at 10.9 µM; 290,000 tested, 0.56% active;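 active = inhibition above the mean of all tested compounds plus 3 SD, set per campaign, cut at about 35% in these data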;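 also: 0% = DMSO wells and 100% = thioflavine S control wells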
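assay system = NS3 helicase fragment of HCV | buffer or medium = MOPS pH 6.5, MgCl2, DTT, Tween20, BSA | timing = 60 min unwinding reaction at 25 °C after ATP addition | signal = Cy5 beacon fluorescence read at start and 1 h | read-out basis = % inhibition of unwinding | control set = low DMSO, high thioflavine S at 110 µM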
DNA FID counter: displaces DNA intercalator in HCV helicase counter-screen; 290,000 tested, 0.17% active; inhibition, % at 7.9 µM; DNA fluorescent intercalator displacement, fluorescence; in the data active = inhibition above about 37%;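 also: 0% = vehicle and 100% = reference compound; higher means more ethidium bromide displaced from hairpin DNA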
* hit, by the source's call; ? = inconclusive; nt = no result given; + = active, no number; ! = a repeat was not active. Sampled rows, rich in hits. Any-hit rate of the full collection: about 2%. Unless noted, no rule for the calls is given here.

SMILES	PABP FP inh	eIF4H FP inh	MLLE-PAM2 inh	core dimer inh	NS3 helicase inh	DNA FID counter
CCn1c2ccccc2c2cc(NC(=O)c3coc(=O)c(Br)c3)ccc21	118.2	105.1*	104.2	4.4	12.7	0.3
Cc1c(Cl)cccc1NC(=S)NCCc1ccc(S(N)(=O)=O)cc1	0.1	2.7	42.1*	-1.7	-6.2	-1.1
COC(=O)c1cc(NC(=O)Cc2cccs2)cc(C(=O)OC)c1	13.6	44.9	0.7	49.2*	13.6	-5.7
CCOC(=O)COc1ccc2c(=O)c(-c3ccccc3OC)coc2c1	-6.9	12.0	11.2	60.6*	9.5	-18.4
CCOC(=O)C1(C)C(=O)CC2c3nc4ccccc4cc3CN2C1=O (stereo unspecified)	nt	nt	12.3	nt	nt	nt
COc1ccc(CNc2ncnc3cc(Cl)ccc23)cc1OC	-1.6	-3.7	1.0	nt	3.0	0.6
COc1ccc(Nc2nc3[nH]c(=O)cc(O)c3s2)cc1	3.1	56.3*	-19.1	17.9	12.6	-2.8
COC/C=C/C1=CC2=CC(=O)C(C)(OC(=O)C3CCCC3)C(=O)C2=CO1 (stereo unspecified)	48.6*	62.4*	-8.9	7.1	nt	nt
O=C(CN1CCN(c2ccccn2)CC1)Nc1ccccc1	2.0	-10.0	-5.2	-4.0	5.2	-8.9
CCOC(=O)c1cc2c(ccn2C)n1CC(=O)N(Cc1ccccc1)c1ccc(F)cc1	2.8	-5.4	1.5	5.5	13.2	-29.6
O=C(Nc1ccc2[nH]c3c(c2c1)CCCC3)c1ccco1	45.8	52.4	6.3	47.5*	16.7	-12.7
CCC(C)NCCOCCOc1ccc(Cl)c2ccccc12 (stereo unspecified)	3.1	7.6	14.1	-6.6	-44.1	50.9*
O=c1[nH]c2cc3c(cc2cc1CN(CCc1ccccc1)Cc1nnnn1CC1CCCO1)OCO3 (stereo unspecified)	119.5*	?	9.7	3.3	5.2	5.9
O=c1oc2ccccc2nc1/C=C(O)/C=C/c1ccc(F)cc1	-3.0	23.7	-34.8	-0.2	30.6	40.0*
Cc1nn(-c2ccccc2)c(Oc2ccccc2)c1C=O	88.1*	+	-14.4	10.6	18.8	-4.3
O=C(Nc1ccc(N2CCOCC2)nc1)c1ccc(F)cc1	65.2	40.3*	3.1	2.1	-1.0	-2.4
Cc1ccccc1OCc1n(CC(=O)OC2CC(C)CCC2C(C)C)c2ccccc2[n+]1C (stereo unspecified)	-3.9	4.8	-2.8	-8.5	-39.6	37.9*!
CCOc1ccc(/C=N/NC(=O)c2cc(-c3ccco3)nc3ccccc23)cc1	7.4	58.7	4.9	24.5	34.4	-6.0
CCCCCCCCCC(=O)O	nt	nt	-2.1	nt	nt	nt
O=C(c1ccc([N+](=O)[O-])cc1)N1CCC(Cc2ccccc2)CC1	12.8	14.4	14.8	0.4	-4.7	-23.7
Cc1oc(-c2ccc(Cl)cc2)cc1-c1nn2c(-c3ccoc3C)nnc2s1	58.6*	85.1*	-18.3	83.5*	42.3*	-19.2
COc1ccc(N(CC(=O)N/N=C/c2ccc(-c3ccc([N+](=O)[O-])cc3)o2)S(=O)(=O)c2ccc(C)cc2)cc1Cl	10.8	6.2	-37.9	63.0*	-1.6	0.4
NC(=O)CCC(NC(=O)OCc1ccccc1)C(=O)OCC(=O)c1ccccc1 (stereo unspecified)	nt	nt	-9.5	nt	nt	nt
CCOC(=O)c1sc(N(Cc2ccccc2)C(=O)CCl)nc1C	3.6	-1.3	23.1	4.6	0.6	-20.9
Cc1cccc(C(=O)Oc2ccc(/C=N/NC(=O)c3cc(O)cc(O)c3)cc2)c1	94.9*	99.3*	1.4	nt	7.0	-31.0
CCOC(=O)CSc1ccc(S(=O)(=O)N2CCCC2)cc1[N+](=O)[O-]	54.9*	+	11.4	4.2	-7.7	0.9
Oc1c(Br)cc(/C=N/n2c(-c3ccccc3)n[nH]c2=S)c(O)c1Br	45.0	-0.3	12.2	nt	6.9	1.8
CC(=O)c1ccc(OCC(=O)OCC(=O)NCc2ccco2)cc1	nt	nt	-3.6	nt	nt	nt
OCc1c(Cl)nc2ccccn12	60.3*	-7.4	-12.8	2.0	10.1	-2.4
